ChEMBL document CHEMBL4689842, “EUbOPEN Chemogenomics Library wave 1” (2021)

System: U2OS
Assay: Multiplex assay against U2OS
Format: toxicity, cell-based
Conditions: human
Procedure, shortened: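 Tubulin, mitochondrial-mass and membrane-permeability phenotypes are per cents of healthy-nucleus cells. Cells were gated by CellPathfinder machine learning into Hoechst high-intensity objects or normal cells, normal cells into healthy, pyknosed or fragmented nuclei, and pyknosed cells into mitotic or apoptotic. Before that, live cells stained at seeding with Hoechst33342, BioTracker Green Microtubule Cytoskeleton Dye, MitoTracker Red and Annexin V Alexa Fluor 680 were imaged on a CQ1 microscope at 37°C and 5% CO2 after compound addition.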

[1] = 12 h, 1 µM, compound concentration 1 uM, replicate 1
[2] = 12 h, 1 µM, compound concentration 1 uM, replicate 2
[3] = 12 h, 10 µM, compound concentration 10 uM, replicate 1
[4] = 12 h, 10 µM, compound concentration 10 uM, replicate 2
[5] = 24 h, 1 µM, compound concentration 1 uM, replicate 1
[6] = 24 h, 1 µM, compound concentration 1 uM, replicate 2
[7] = 24 h, 10 µM, compound concentration 10 uM, replicate 1
[8] = 24 h, 10 µM, compound concentration 10 uM, replicate 2

Structure (SMILES): CCN1CCN(c2ccc(Nc3cc(N(C)C(=O)Nc4c(Cl)c(OC)cc(OC)c4Cl)ncn3)cc2)CC1 [INFIGRATINIB]
- Population Apoptotic (%) [1]: 33%
- Population Fragmented Nuclei (%) [1]: 15%
- Population Healthy Nuclei (%) [1]: 60%
- Population Hoechst High Intensity Objects (%) [1]: 4%
- Population Membrane Permeable-Phenotype (%) [1]: 20%
- Population Mitochondria Different-Phenotype (%) [1]: 38%
- Population Mitotic Cells (%) [1]: 66%
- Population Normal (%) [1]: 95%
- Population Pyknosed Nuclei (%) [1]: 24%
- Population Tubulin-Different-Phenotype (%) [1]: 71%
- Total Cell Count [1]: 142
- Population Apoptotic (%) [2]: 40%
- Population Fragmented Nuclei (%) [2]: 26%
- Population Healthy Nuclei (%) [2]: 51%
- Population Hoechst High Intensity Objects (%) [2]: 10%
- Population Membrane Permeable-Phenotype (%) [2]: 21%
- Population Mitochondria Different-Phenotype (%) [2]: 55%
- Population Mitotic Cells (%) [2]: 59%
- Population Normal (%) [2]: 89%
- Population Pyknosed Nuclei (%) [2]: 21%
- Population Tubulin-Different-Phenotype (%) [2]: 55%
- Total Cell Count [2]: 127
- Population Apoptotic (%) [3]: 50%
- Population Fragmented Nuclei (%) [3]: 4%
- Population Healthy Nuclei (%) [3]: 87%
- Population Hoechst High Intensity Objects (%) [3]: 6%
- Population Membrane Permeable-Phenotype (%) [3]: 11%
- Population Mitochondria Different-Phenotype (%) [3]: 17%
- Population Mitotic Cells (%) [3]: 50%
- Population Normal (%) [3]: 93%
- Population Pyknosed Nuclei (%) [3]: 7%
- Population Tubulin-Different-Phenotype (%) [3]: 18%
- Total Cell Count [3]: 198
- Population Apoptotic (%) [4]: 16%
- Population Fragmented Nuclei (%) [4]: 7%
- Population Hoechst High Intensity Objects (%) [4]: 13%
- Population Mitochondria Different-Phenotype (%) [4]: 18%
- Population Mitotic Cells (%) [4]: 83%
- Population Normal (%) [4]: 86%
- Population Pyknosed Nuclei (%) [4]: 5%
- Population Tubulin-Different-Phenotype (%) [4]: 13%
- Total Cell Count [4]: 86
- Population Apoptotic (%) [5]: 49%
- Population Fragmented Nuclei (%) [5]: 16%
- Population Healthy Nuclei (%) [5]: 44%
- Population Hoechst High Intensity Objects (%) [5]: 8%
- Population Membrane Permeable-Phenotype (%) [5]: 30%
- Population Mitochondria Different-Phenotype (%) [5]: 63%
- Population Mitotic Cells (%) [5]: 50%
- Population Normal (%) [5]: 91%
- Population Pyknosed Nuclei (%) [5]: 38%
- Population Tubulin-Different-Phenotype (%) [5]: 81%
- Total Cell Count [5]: 192
- Population Apoptotic (%) [6]: 70%
- Population Fragmented Nuclei (%) [6]: 30%
- Population Healthy Nuclei (%) [6]: 39%
- Population Hoechst High Intensity Objects (%) [6]: 14%
- Population Membrane Permeable-Phenotype (%) [6]: 19%
- Population Mitochondria Different-Phenotype (%) [6]: 78%
- Population Mitotic Cells (%) [6]: 29%
- Population Normal (%) [6]: 85%
- Population Pyknosed Nuclei (%) [6]: 30%
- Population Tubulin-Different-Phenotype (%) [6]: 70%
- Total Cell Count [6]: 151
- Population Apoptotic (%) [7]: 14%
- Population Fragmented Nuclei (%) [7]: 5%
- Population Healthy Nuclei (%) [7]: 87%
- Population Hoechst High Intensity Objects (%) [7]: 2%
- Population Membrane Permeable-Phenotype (%) [7]: 15%
- Population Mitochondria Different-Phenotype (%) [7]: 14%
- Population Mitotic Cells (%) [7]: 85%
- Population Normal (%) [7]: 97%
- Population Pyknosed Nuclei (%) [7]: 7%
- Population Tubulin-Different-Phenotype (%) [7]: 23%
- Total Cell Count [7]: 199
- Population Apoptotic (%) [8]: 27%
- Population Fragmented Nuclei (%) [8]: 10%
- Population Healthy Nuclei (%) [8]: 81%
- Population Hoechst High Intensity Objects (%) [8]: 9%
- Population Membrane Permeable-Phenotype (%) [8]: 17%
- Population Mitochondria Different-Phenotype (%) [8]: 20%
- Population Mitotic Cells (%) [8]: 72%
- Population Normal (%) [8]: 90%
- Population Pyknosed Nuclei (%) [8]: 8%
- Population Tubulin-Different-Phenotype (%) [8]: 11%
- Total Cell Count [8]: 81
